According to ChEMBL document CHEMBL1949556, “Design and synthesis of boronic acid inhibitors of endothelial lipase” (Bioorg Med Chem Lett, 2012):

How the values were obtained:
Endothelial lipase [1] = target: T1, Endothelial lipase (Homo sapiens, UniProt Q9Y5X9); test: Inhibition of human endothelial lipase overexpressed in HUVEC cells using bis-BD-PC and mono-BD-TG as substrate incubated for 10 mins prior to substrate addition by micelle assay; type: cell-based
T1 sequence (Q9Y5X9 whole entry): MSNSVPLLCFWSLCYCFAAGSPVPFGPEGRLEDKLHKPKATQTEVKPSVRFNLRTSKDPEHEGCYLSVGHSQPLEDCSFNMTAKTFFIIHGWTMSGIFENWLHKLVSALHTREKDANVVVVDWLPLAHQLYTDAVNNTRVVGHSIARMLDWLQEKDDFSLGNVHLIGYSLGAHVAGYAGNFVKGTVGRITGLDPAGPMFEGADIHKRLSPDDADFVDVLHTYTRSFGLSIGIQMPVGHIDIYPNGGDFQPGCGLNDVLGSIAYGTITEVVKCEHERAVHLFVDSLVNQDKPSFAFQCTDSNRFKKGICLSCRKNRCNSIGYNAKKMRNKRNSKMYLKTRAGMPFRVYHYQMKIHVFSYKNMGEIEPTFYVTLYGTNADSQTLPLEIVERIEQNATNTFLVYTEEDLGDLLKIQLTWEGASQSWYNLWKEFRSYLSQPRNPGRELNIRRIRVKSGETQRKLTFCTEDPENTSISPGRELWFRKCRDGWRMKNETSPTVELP
Summary of the method: (§1)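 Detergent micelle system, which removes interfacial catalysis and gives direct access to the active site; IC50 taken as mean of two independent experiments, each run in duplicate.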

Lipoprotein lipase [2] = target: T2, Lipoprotein lipase (Homo sapiens, UniProt P06858); test: Inhibition of human lipoprotein lipase expressed in HEK293 cells using bis-BD-PC and mono-BD-TG as substrate incubated for 10 mins prior to substrate addition by micelle assay; summary of the method: as §1
T2 sequence (P06858 whole entry): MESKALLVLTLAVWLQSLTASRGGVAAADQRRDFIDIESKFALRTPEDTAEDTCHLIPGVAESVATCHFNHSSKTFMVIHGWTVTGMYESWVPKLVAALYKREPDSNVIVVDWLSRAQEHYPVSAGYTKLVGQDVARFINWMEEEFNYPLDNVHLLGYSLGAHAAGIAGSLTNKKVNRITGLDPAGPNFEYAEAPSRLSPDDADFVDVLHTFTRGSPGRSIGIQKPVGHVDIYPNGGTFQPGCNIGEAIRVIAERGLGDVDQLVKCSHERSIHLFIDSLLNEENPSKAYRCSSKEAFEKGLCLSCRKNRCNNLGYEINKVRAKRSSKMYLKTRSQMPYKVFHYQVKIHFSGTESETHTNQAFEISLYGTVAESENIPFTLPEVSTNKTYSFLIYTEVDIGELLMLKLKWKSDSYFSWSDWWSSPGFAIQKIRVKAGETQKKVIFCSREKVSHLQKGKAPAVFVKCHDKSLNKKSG

Homo sapiens [3] = species on record: Homo sapiens; test: Selectivity ratio of IC50 for human lipoprotein lipase by micelle assay to IC50 for human endothelial lipase by micelle assay
Summary of the method: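 Ratio of lipoprotein lipase IC50 to endothelial lipase IC50, both from micelle assays; unitless.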

Endothelial lipase [4] = target: T1, Endothelial lipase; test: Inhibition of human endothelial lipase expressed using recombinant adenovirus using glycerol-tri[9,10(n)-3H]oleate after 1 hr by vesicle assay
Summary of the method: (§2)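 Vesicle (interfacial catalysis) substrate system; IC50 taken as mean of two independent experiments, each run in duplicate.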

Lipoprotein lipase [5] = target: T2, Lipoprotein lipase; test: Inhibition of human lipoprotein lipase expressed using recombinant adenovirus using glycerol-tri[9,10(n)-3H]oleate after 1 hr by vesicle assay; summary of the method: as §2
Homo sapiens [6] = species on record: Homo sapiens; test: Selectivity ratio of IC50 for human lipoprotein lipase to IC50 for human endothelial lipase by vesicle assay
Summary of the method: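 Ratio of lipoprotein lipase IC50 to endothelial lipase IC50, both from vesicle assays; unitless.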

[7] = target: T3, Lipoprotein lipase (Homo sapiens) (UniProt P06858); test: Inhibition of human lipoprotein lipase expressed using recombinant adenovirus using glycerol-tri[9,10(n)-3H]oleate at 50 uM after 1 hr by vesicle assay
T3 sequence (whole entry): T2 sequence (P06858 whole entry)
Summary of the method: (§3)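 Vesicle-based substrate system with the test agent at a single 50 μM concentration; percent inhibition of lipase activity reported.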

[8] = target: T4, Endothelial lipase (Homo sapiens) (UniProt Q9Y5X9); test: Inhibition of human endothelial lipase expressed using recombinant adenovirus using glycerol-tri[9,10(n)-3H]oleate at 50 uM after 1 hr by vesicle assay; summary of the method: as §3
T4 sequence (whole entry): T1 sequence (Q9Y5X9 whole entry)

| SMILES | IC50 (Endothelial lipase [1]) [nM] | IC50 (Lipoprotein lipase [2]) [µM] | Ratio IC50 (Homo sapiens [3]) | IC50 (Endothelial lipase [4]) [nM] | IC50 (Lipoprotein lipase [5]) [µM] | Ratio IC50 (Homo sapiens [6]) | inhibition [7] [%] | inhibition [8] [%] |
| --- | --- | --- | --- | --- | --- | --- | --- | --- |
| CCCc1ccc(B(O)O)cc1 | 4000 | 12.5 | 3.1 | 2000 | 8 | 4 |  |  |
| CCCCCc1ccc(B(O)O)cc1 | 470 | 3.8 | 8 | 1000 | 15 | 15 |  |  |
| Cc1ccc(B(O)O)cc1 [TOLYL BORONIC ACID] | 22000 | 25 | 1.1 |  | 9 | 0.5 |  |  |
| CCCCCCCCCCCCCCCC(=O)C(F)(F)F |  |  |  |  |  |  | 14 | 56 |
| CCCCCCCCCc1cccc(B(O)O)c1 | 5000 | 95 | 19 | 2800 | > 50 | > 20 |  |  |
| CC1(C)OB(c2ccc(-c3ccco3)cc2)OC1(C)C | 1300 | 35 | 27 | 1900 | 9.6 | 5 |  |  |
| CC1(C)OB(c2ccc(-c3ccc4ccccc4c3)cc2)OC1(C)C | 1700 | 15 | 8.8 | 2000 | 22 | 11 |  |  |
| CCCCCCCCCCCc1ccc(B(O)O)cc1 | 200 | 1.5 | 7.5 | 2000 | 50 | 25 |  |  |
| CC1(C)OB(c2ccc(-c3ccsc3)cc2)OC1(C)C | 3100 | 36 | 12 | 1300 | 13 | 10 |  |  |
| CCCCCc1cccc(B(O)O)c1 | 22000 | 85 | 3.8 | 12800 | 50 | 4 |  |  |
| CCCCCc1cccc(B2OC(C)(C)C(C)(C)O2)c1 | 35000 | 100 | 2.8 | 4200 | 45 | 11 |  |  |
| CCCCCCCCCc1ccccc1B(O)O | 11000 | > 500 | > 50 | 50000 | > 50 |  |  |  |
| CCCCCCCc1ccc(B(O)O)cc1 | 320 | 9 | 28 | 1700 | 30 | 18 |  |  |
| CCCc1ccc(B2OC(C)(C)C(C)(C)O2)cc1 | 6000 | 25 | 4.1 | 5000 | 25 | 5 |  |  |
| CC1(C)OB(c2ccc(-c3ccc(F)cc3)cc2)OC1(C)C | 1100 | 33 | 30 | 1600 | 55 | 34 |  |  |
| CCCCCCCCCc1ccc(B(O)O)cc1 | 100 | 1.4 | 14 | 1000 | 42 | 42 |  |  |
| CCCCCCCCCCCCCCCC(=O)C=[N+]=[N-] |  |  |  |  |  |  | 20 |  |
| CCCCCc1ccc(B2OC(C)(C)C(C)(C)O2)cc1 | 1100 | 21 | 19 | 2600 | 50 | 19 |  |  |
| CCCCCCCCCCCCCCCB(O)O |  |  |  |  |  |  | 63 | 90 |
| CCCCCCCCCCCCCCCC(=O)CCl |  |  |  |  |  |  | -10 | 10 |
| CC1(C)OB(c2ccc(-c3ccccc3)cc2)OC1(C)C | 1000 | 12 | 12 | 1000 | 4.4 | 4.4 |  |  |
| CCCCCCCCCCCCCCCC#N |  |  |  |  |  |  | 14 | 4 |
| CCCCCCCCCc1ccc(B2OC(C)(C)C(C)(C)O2)cc1 | 1000 | 15 | 15 | 2500 | 50 | 20 |  |  |
| CCCCCCCCCCCc1ccc(B2OC(C)(C)C(C)(C)O2)cc1 | 1400 | 15 | 11 | 4500 | > 50 |  |  |  |
| CCCCCCCc1ccc(B2OC(C)(C)C(C)(C)O2)cc1 | 1100 | 19 | 17 | 3500 | 55 | 16 |  |  |
| CCCCCCCCCCCCCCCC=O |  |  |  |  |  |  | -1 | 7 |
| CCc1ccc(B(O)O)cc1 | 19000 | 20 | 1 |  | 9 | 0.3 |  |  |
| CC1(C)OB(c2ccc(-c3ccoc3)cc2)OC1(C)C | 2900 | 33 | 11 | 2800 | 15 | 5.4 |  |  |
| CC1(C)OB(c2ccc(-c3cccs3)cc2)OC1(C)C | 1600 | 40 | 25 | 1900 | 7 | 3.7 |  |  |
